Measurements reported in ChEMBL document CHEMBL4732237, “Discovery of 4-alkoxy-2-aryl-6,7-dimethoxyquinolines as a new class of topoisomerase I inhibitors endowed with potent in vitro anticancer activity” (2021).

How the values were obtained:
DU-145 = experiment: Growth inhibition of human DU-145 cells incubated for 48 hrs by sulforhodamine B assay; format: functional
How it was run: (§1)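 NCI five-dose screen covering 0.01–100 µM, prepared as 10-fold or ½-log dilutions from DMSO stock. Cells in RPMI 1640 with 5% FBS were exposed for 48 h at 37 °C after 24 h preincubation. Adherent cells were fixed with TCA (final 10%) and suspension cells were settled before fixing. Stain was SRB, read at 515 nm. GI50 = 50% reduction in net protein increase versus control, with Tz taken at drug addition.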

SF-268 = experiment: Growth inhibition of human SF-268 cells incubated for 48 hrs by sulforhodamine B assay; format: functional
How it was run: (§2)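 NCI five-dose screen (0.01–100 µM; five concentrations plus control). Cells grown in RPMI 1640/5% FBS/2 mM L-glutamine and preincubated 24 h, with time-zero plates TCA-fixed. Drug exposure 48 h at 37 °C, followed by SRB protein staining and reading at 515 nm. GI50 is the concentration at [(Ti-Tz)/(C-Tz)]×100 = 50.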

RXF 393 = experiment: Growth inhibition of human RXF 393 cells incubated for 48 hrs by sulforhodamine B assay; format: functional; how it was run: as §2
A498 = experiment: Growth inhibition of human A498 cells incubated for 48 hrs by sulforhodamine B assay; format: functional
How it was run: (§3)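 NCI five-dose assay, with drug stocks in DMSO diluted in medium to five concentrations (10-fold or ½-log series). Cells in RPMI 1640/5% FBS were pre-incubated 24 h, and time-zero plates were TCA-fixed at drug addition. After 48 h at 37 °C, cells were TCA-fixed, SRB-stained and read at 515 nm. GI50 is from [(Ti-Tz)/(C-Tz)]×100 = 50, TGI from Ti = Tz, and LC50 from [(Ti-Tz)/Tz]×100 = -50.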

[1] = target: T1, DNA topoisomerase 1 (Homo sapiens) (UniProt P11387); experiment: Inhibition of recombinant human TOPO1 assessed as TOP1-DNA cleavage complexes at 1 uM using 3'-[32-P]-117 labeled bp DNA as substrate incubated for 30 mins by SDS-PAGE analysis relative to control
T1 sequence (whole entry): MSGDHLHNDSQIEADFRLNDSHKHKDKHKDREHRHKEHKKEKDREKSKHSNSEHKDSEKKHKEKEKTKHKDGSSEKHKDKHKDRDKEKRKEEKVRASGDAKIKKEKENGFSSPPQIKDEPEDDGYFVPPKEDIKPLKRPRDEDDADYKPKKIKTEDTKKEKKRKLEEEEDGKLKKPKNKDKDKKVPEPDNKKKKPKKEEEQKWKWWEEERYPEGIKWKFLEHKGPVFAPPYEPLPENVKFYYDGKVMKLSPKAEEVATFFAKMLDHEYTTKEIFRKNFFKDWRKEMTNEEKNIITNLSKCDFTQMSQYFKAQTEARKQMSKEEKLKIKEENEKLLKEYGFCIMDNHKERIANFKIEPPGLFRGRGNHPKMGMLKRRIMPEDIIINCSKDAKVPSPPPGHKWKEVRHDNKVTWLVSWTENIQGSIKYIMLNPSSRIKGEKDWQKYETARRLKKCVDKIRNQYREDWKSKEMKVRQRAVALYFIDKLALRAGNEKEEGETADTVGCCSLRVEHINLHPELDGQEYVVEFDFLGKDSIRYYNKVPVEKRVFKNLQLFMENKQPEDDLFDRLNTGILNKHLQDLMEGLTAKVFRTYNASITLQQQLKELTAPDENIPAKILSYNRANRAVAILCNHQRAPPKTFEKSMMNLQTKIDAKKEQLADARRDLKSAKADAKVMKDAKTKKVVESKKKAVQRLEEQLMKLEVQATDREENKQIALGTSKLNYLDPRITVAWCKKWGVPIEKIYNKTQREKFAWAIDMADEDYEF

MOLT-4 = experiment: Growth inhibition of human MOLT-4 cells incubated for 48 hrs by sulforhodamine B assay; format: functional; how it was run: as §2
HCC 2998 = experiment: Growth inhibition of human HCC 2998 cells incubated for 48 hrs by sulforhodamine B assay; format: functional; how it was run: as §1
Hs-578T = experiment: Growth inhibition of human HS-578T cells incubated for 48 hrs by sulforhodamine B assay; format: functional; how it was run: as §1
K562 = experiment: Growth inhibition of human K562 cells incubated for 48 hrs by sulforhodamine B assay; format: functional; how it was run: as §1
CAKI-1 = experiment: Growth inhibition of human CAKI-1 cells incubated for 48 hrs by sulforhodamine B assay; format: functional; how it was run: as §1
NCI-H522 = experiment: Growth inhibition of human NCI-H522 cells incubated for 48 hrs by sulforhodamine B assay; format: functional; how it was run: as §2
NCI-H226 = experiment: Growth inhibition of human NCI-H226 cells incubated for 48 hrs by sulforhodamine B assay; format: functional; how it was run: as §2
ACHN = experiment: Growth inhibition of human ACHN cells incubated for 48 hrs by sulforhodamine B assay; format: functional; how it was run: as §1
M14 = experiment: Growth inhibition of human M14 cells incubated for 48 hrs by sulforhodamine B assay; format: functional; how it was run: as §1
TK-10 = experiment: Growth inhibition of human TK-10 cells incubated for 48 hrs by sulforhodamine B assay; format: functional; how it was run: as §3
HOP-92 = experiment: Growth inhibition of human HOP-92 cells incubated for 48 hrs by sulforhodamine B assay; format: functional; how it was run: as §1
MDA-MB-435 = experiment: Growth inhibition of human MDA-MB-435 cells incubated for 48 hrs by sulforhodamine B assay; format: functional; how it was run: as §1
OVCAR-3 = experiment: Growth inhibition of human OVCAR-3 cells incubated for 48 hrs by sulforhodamine B assay; format: functional; how it was run: as §2
UACC-257 = experiment: Growth inhibition of human UACC-257 cells incubated for 48 hrs by sulforhodamine B assay; format: functional; how it was run: as §3
SNB-19 = experiment: Growth inhibition of human SNB-19 cells incubated for 48 hrs by sulforhodamine B assay; format: functional; how it was run: as §2
SW-620 = experiment: Growth inhibition of human SW-620 cells incubated for 48 hrs by sulforhodamine B assay; format: functional; how it was run: as §3
SK-MEL-2 = experiment: Growth inhibition of human SK-MEL-2 cells incubated for 48 hrs by sulforhodamine B assay; format: functional; how it was run: as §2
BT-549 = experiment: Growth inhibition of human BT-549 cells incubated for 48 hrs by sulforhodamine B assay; format: functional; how it was run: as §1
SF-295 = experiment: Growth inhibition of human SF-295 cells incubated for 48 hrs by sulforhodamine B assay; format: functional; how it was run: as §2
KM12 = experiment: Growth inhibition of human KM12 cells incubated for 48 hrs by sulforhodamine B assay; format: functional; how it was run: as §1
PC-3 = experiment: Growth inhibition of human PC-3 cells incubated for 48 hrs by sulforhodamine B assay; format: functional; how it was run: as §2
SF-539 = experiment: Growth inhibition of human SF-539 cells incubated for 48 hrs by sulforhodamine B assay; format: functional; how it was run: as §2
OVCAR-5 = experiment: Growth inhibition of human OVCAR-5 cells incubated for 48 hrs by sulforhodamine B assay; format: functional; how it was run: as §2
UO-31 = experiment: Growth inhibition of human UO-31 cells incubated for 48 hrs by sulforhodamine B assay; format: functional; how it was run: as §3
CCRF-CEM = experiment: Growth inhibition of human CCRF-CEM cells incubated for 48 hrs by sulforhodamine B assay; format: functional; how it was run: as §1

Compound	GI50 (RXF 393)	GI50 (A498)	inhibition [1]	GI50 (MOLT-4)	GI50 (HCC 2998)	GI50 (Hs-578T)	GI50 (K562)	GI50 (CAKI-1)	GI50 (NCI-H522)	GI50 (NCI-H226)	GI50 (ACHN)	GI50 (M14)	GI50 (HOP-92)	GI50 (MDA-MB-435)	GI50 (UACC-257)	GI50 (SW-620)	GI50 (BT-549)	GI50 (SF-295)	GI50 (KM12)	GI50 (PC-3)	other results
COc1cc2nc(-c3ccc(C(F)(F)F)cc3)cc(OCCCN3CCCC3)c2cc1OC	1130 nM	1580 nM	0%	994 nM	1450 nM	1740 nM	475 nM	188 nM	1740 nM	343 nM	812 nM	336 nM	460 nM	709 nM	1410 nM	1620 nM	1990 nM	328 nM	1340 nM	1070 nM	GI50 (DU-145): 1370 nM; GI50 (SF-268): 2390 nM; GI50 (TK-10): 3240 nM; GI50 (OVCAR-3): 2150 nM; GI50 (SNB-19): 2770 nM; GI50 (SK-MEL-2): 1930 nM; GI50 (SF-539): 1870 nM; GI50 (OVCAR-5): 803 nM; GI50 (UO-31): 2020 nM; GI50 (CCRF-CEM): 1080 nM
COc1cc2nc(-c3ccc(Cl)cc3)cc(OCCCN3CCCCC3)c2cc1OC	1080 nM	1400 nM	20%	2040 nM	2340 nM	2110 nM	1220 nM	287 nM	3280 nM	1120 nM	2450 nM	412 nM	1020 nM	2440 nM	1920 nM	3090 nM	1430 nM	1210 nM	3070 nM	1740 nM	GI50 (DU-145): 2540 nM; GI50 (SF-268): 3200 nM; GI50 (TK-10): 3730 nM; GI50 (OVCAR-3): 3230 nM; GI50 (SNB-19): 2980 nM; GI50 (SK-MEL-2): 2750 nM; GI50 (SF-539): 2570 nM; GI50 (OVCAR-5): 1160 nM; GI50 (UO-31): 1870 nM; GI50 (CCRF-CEM): 2790 nM
COc1cc2nc(-c3ccc(Cl)cc3)cc(OCCCN3CCCC3)c2cc1OC	1170 nM	2190 nM	20%	1500 nM	1860 nM	1890 nM	1060 nM	303 nM	2360 nM	898 nM	1930 nM	402 nM	850 nM	2720 nM	1960 nM	3120 nM	1770 nM	1220 nM	2460 nM	1760 nM	GI50 (DU-145): 2150 nM; GI50 (SF-268): 2530 nM; GI50 (TK-10): 2330 nM; GI50 (OVCAR-3): 2710 nM; GI50 (SNB-19): 3140 nM; GI50 (SK-MEL-2): 2160 nM; GI50 (SF-539): 2440 nM; GI50 (OVCAR-5): 1030 nM; GI50 (UO-31): 1720 nM; GI50 (CCRF-CEM): 2140 nM
COc1cc2nc(-c3ccc(Cl)cc3)cc(OCCCN3CCOCC3)c2cc1OC	1120 nM	1590 nM	50%	2850 nM	1970 nM	2400 nM	2710 nM	305 nM	2170 nM	997 nM	3640 nM	545 nM	1360 nM	1900 nM	1920 nM	3570 nM	2590 nM	1080 nM	3870 nM	2630 nM	GI50 (SF-539): 2990 nM; GI50 (OVCAR-5): 1580 nM; GI50 (UO-31): 1780 nM; GI50 (CCRF-CEM): 3350 nM
